# Reference: article PMC3667667 (Clinical pharmacology and therapeutics, 2012)
# “And” between values parts separate entries of the source, which are not always exact repeats. Identical values can stand only once.
# How the values were obtained:
# UGT1A1 = assay: CAR target gene expression in PBMCs treated in vitro; assay type: cell-based, human; conditions: PBMCs of drug-naive individuals, 10 μmol/l, 48 h
# ABCB1 [1] = conditions: in vivo; ref 32 (Burhenne et al.); cited from earlier work
# [2] = system: hepatic bilirubin metabolism; assay: Total bilirubin levels; assay type: in vivo, human
# CYP3A4 [3] = conditions: humans, long-term treatment; ref 36 (Mouly); cited from earlier work
# [4] = system: CAR variant containing the APYLT insertion; conditions: in vitro; ref 43 (Chen et al.); cited from earlier work
# ABCB1 [5] = assay: CAR target gene expression in PBMCs treated in vitro; assay type: cell-based, human; conditions: PBMCs of drug-naive individuals, 10 μmol/l, 48 h
# CYP3A = conditions: rats, long-term treatment; cited from earlier work
# ABCB1 (P-gp) = conditions: humans, long-term treatment; ref 36 (Mouly); cited from earlier work
# ABCB1 [6] = conditions: cited from earlier work
# ABCC2 = conditions: in vivo; ref 32 (Burhenne et al.); cited from earlier work
# CYP2B6 [7] = assay: CAR target gene expression in PBMCs treated in vitro; assay type: cell-based, human; conditions: PBMCs of drug-naive individuals, 10 μmol/l, 48 h
# ABCB1 [8] = conditions: rats, everted gut sacs, long-term treatment; cited from earlier work
# [9] = Pharmacokinetics of efavirenz in healthy subjects; conditions: male, human, in vivo
# CYP2B6 [10] = assay: Gene expression in PBMCs isolated from treated healthy individuals; assay type: in vivo, human; conditions: single dose vs steady state; P = 0.036
# CYP2B6 [11] = assay: CYP2B6 mRNA induction in primary human hepatocytes; assay type: cell-based; conditions: freshly isolated human hepatocytes, efavirenz 1 μmol/l, vs DMSO control
# CYP3A4 [12] = conditions: humans, long-term treatment; ref 36 (Mouly); cited from earlier work; remark: listed apart in the source
# CYP3A4 activity = assay: Plasma 4β-hydroxycholesterol, marker of CYP3A4 activity; assay type: in vivo, human
# full-length CAR (CAR1) = conditions: in vitro; ref 43 (Chen et al.); cited from earlier work
# ABCB1 [13] = conditions: human intestinal cell line from colon adenocarcinoma; cited from earlier work
# CAR target genes = assay: Gene expression in PBMCs after multiple doses of ezetimibe; assay type: in vivo, human; conditions: multiple doses of ezetimibe 10 mg, treatment period B
# In short: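 PBMCs from 12 healthy male Caucasian volunteers aged 20–36 y, with the drug given after a fast of at least 10 h. EDTA blood (5 ml) drawn in the first 3 h of the pharmacokinetic day; spun 1,500g, 4 °C, 15 min; buffy coats pooled per subject, diluted in ice-cold PBS, Lymphoprep 700g, 30 min, room temperature. 1,500 ng total RNA reverse-transcribed; TaqMan real-time PCR for CYP2B6, UGT1A1, ABCB1, ABCC1, normalized to 18S-rRNA.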
# ABCB1 [14] = conditions: ref 28 (Manceau et al.); cited from earlier work
smiles,measurement,setting,value
O=C1Nc2ccc(Cl)cc2[C@@](C#CC2CC2)(C(F)(F)F)O1 [efavirenz],UGT1A1 mRNA induction in PBMCs in vitro,UGT1A1,significant induction
same,ABCB1 expression in PBMCs,ABCB1 [1],no significant induction
same,Total bilirubin levels after treatment,"[2]; long-term efavirenz, mean ± SD, before treatment 9.82 ± 3.86, P = 0.023",6.34 ± 2.48 mg/dL
same,Intestinal CYP3A4 expression levels,CYP3A4 [3],no impact
same,Trans-activating activity toward CAR variant containing the APYLT insertion,[4],negligible activity
same,ABCB1 mRNA induction in PBMCs in vitro,ABCB1 [5],significant induction
same,Hepatic CYP3A-mediated midazolam metabolism,CYP3A,induce
same,Intestinal ABCB1 (P-gp) expression levels,ABCB1 (P-gp),no impact
same,ABCB1 induction in PBMCs in vitro,ABCB1 [6],induction
same,ABCC2 expression in PBMCs,ABCC2,no significant induction
same,CYP2B6 mRNA induction in PBMCs in vitro,CYP2B6 [7],significant induction
same,ABCB1-mediated intestinal efflux of rhodamine 123,ABCB1 [8],without affecting
same,CLR gluc (renal clearance),[9],0.050 ± 0.054 mL/min
same,C max,[9]; 400 mg,622 ± 244 ng/mL
same,CL renal,[9]; 400 mg,0.062 ± 0.031 mL/min
same,AUC(0-t),"[9]; 400 mg, AUC0–24 h",6710 ± 2340 ng·h/mL
same,AUC(0-t),"[9]; 400 mg, AUC0–120 h",17000 ± 6390 ng·h/mL
same,Tmax,"[9]; 400 mg, T max",2.4 ± 1.9 h
same,Tmax,[9]; Tmax,2 to 3 h
same,"Pearson r, increase in CYP2B6 expression in PBMCs vs reduction in efavirenz AUC",CYP2B6 [10],0.61 and 0.608
same,CYP2B6 expression in primary human hepatocytes,CYP2B6 [11],significantly increased
same,CYP3A4-mediated metabolism (erythromycin breath test),CYP3A4 [12],induction
same,"Pearson r, change in efavirenz AUC vs change in 4β-hydroxycholesterol levels","CYP3A4 activity; single dose vs steady state, P = 0.052",−0.572
same,4β-hydroxycholesterol/cholesterol ratio,"CYP3A4 activity; study days 25 and 30, multiple doses of efavirenz",significant induction
same,Trans-activating activity toward full-length CAR (CAR1),full-length CAR (CAR1),high trans-activating activity
same,ABCB1 expression and function in LS180 cells,ABCB1 [13],increased expression and function
O=C1[C@H](CC[C@H](O)c2ccc(F)cc2)[C@@H](c2ccc(O)cc2)N1c1ccc(F)cc1 [ezetimibe],Impact on total bilirubin levels,"[2]; multiple doses of ezetimibe, study days 15 and 17",No such impact
same,Impact on target gene expression in PBMCs,CAR target genes,did not observe an impact
CCC1(c2ccccc2)C(=O)NC(=O)NC1=O [phenobarbital],ABCB1 induction after treatment of cells,ABCB1 [14],no induction
CO[C@H]1/C=C/O[C@@]2(C)Oc3c(C)c(O)c4c(O)c(c(/C=N/N5CCN(C)CC5)c(O)c4c3C2=O)NC(=O)/C(C)=C\C=C\[C@H](C)[C@H](O)[C@@H](C)[C@@H](O)[C@@H](C)[C@H](OC(C)=O)[C@@H]1C [rifampin],ABCB1 induction after treatment of cells,ABCB1 [14],no induction
